From ChEMBL document CHEMBL1144230, “Development of a second generation of inhibitors of microsomal prostaglandin E synthase 1 expression bearing the gamma-hydroxybutenolide scaffold” (Bioorg Med Chem, 2008) come the findings set out here.

The structures appear in SMILES notation. The source made the active and inactive calls. The rule behind the calls is not given here.

The subject of data set [1] is RAW264.7. Description: Inhibition of LPS-stimulated COX2 expression in mouse RAW264.7 cells at 10 uM by Western blot. The format is functional, cell-based. In outline:
(§1)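 Cells were RAW 264.7 at 1.5 × 10⁶ cells/mL, 18 h with LPS 1 µg/mL and compound at 1 or 10 µM; dexamethasone as reference. Lysis in HEPES pH 8.0 buffer with protease/phosphatase inhibitors, spin 10,000g 15 min 4 °C. COX-2 taken from total fraction, mPGES-1 from microsomal fraction. 50 µg protein per lane on SDS–15% PAGE, PVDF, polyclonal antibodies (COX-2 1/1000, mPGES-1 1/200). β-actin loading control. Bands expressed relative to LPS control. Two experiments.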
Background: In western blotting, separated proteins are transferred to a membrane and probed.

In data set [2] the test system is RAW264.7. Description: Inhibition of LPS-stimulated microsomal prostaglandin E synthase 1 expression at 10 uM in mouse RAW264.7 cells by Western blot. The class given is functional, cell-based. In outline: as §1
Data set [3] relates to RAW264.7. Nature of the data set: Cytotoxicity against mouse RAW264.7 cells at 10 uM after 20 hrs by MTT assay. The format is cell-based. To be noted: raw264.7, 20 h. The gist of the method: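 RAW 264.7 macrophages (1.5 × 10⁶ cells/mL) co-incubated with 1 µg/mL E. coli 0111:B4 LPS at 37 °C for 20 h, compound added in ethanol (ethanol alone as control). Viability read by mitochondrial reduction of MTT to formazan.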
For orientation: Tetrazolium dyes change colour on reduction, which living cells bring about.

For data set [4], the target named is T1, Phospholipase A2, membrane associated (Homo sapiens) (UniProt P14555).
T1 sequence (whole entry): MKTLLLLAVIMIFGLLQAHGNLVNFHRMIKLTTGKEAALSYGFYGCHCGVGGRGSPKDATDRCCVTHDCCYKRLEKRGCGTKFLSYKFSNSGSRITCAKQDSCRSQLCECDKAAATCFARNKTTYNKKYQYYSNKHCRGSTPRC
Description: Inhibition of human synovial recombinant group 2A sPLA2 at 10 uM. In outline:
(§2)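 Compound tested at 10 µM in ethanol (vehicle 1%). Enzyme preincubated 5 min at 37 °C in Tris–HCl, 1 mM CaCl₂, pH 7.5, then incubated 15 min with [³H]oleate-labelled, autoclaved E. coli CECT 101 membranes. Released radioactivity counted. Percent inhibition versus vehicle control, mean ± SEM, n = 6. Enzymes: human recombinant synovial group IIA; porcine pancreatic group IB.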

Data set [5] concerns RAW264.7. Description: Inhibition of LPS-stimulated PGE2 production in mouse RAW264.7 cells at 10 uM after 20 hrs by radioimmunoassay. The class given is functional. To be noted: RAW264.7, 20 h. The gist of the method: (§3)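 Murine RAW 264.7 macrophages, 1.5 × 10⁶ cells/mL, given 1 µg/mL E. coli 0111:B4 LPS at 37 °C for 20 h with compound in ethanol (vehicle ethanol 1%). Supernatant PGE₂ measured by radioimmunoassay. Mean ± SEM, n = 6. IC₅₀ from at least four significant concentrations. ANOVA then Dunnett's t-test.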

The species entered for data set [6] is Sus scrofa. Description: Inhibition of pig pancreas group 1B sPLA2 at 10 uM. In outline:
as §2

Data set [7] has as its system Apis mellifera. Description: Inhibition of bee venom group 3 sPLA2 at 10 uM. The gist of the method: (§4)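 Radiometric sPLA2 assay with membranes of E. coli CECT 101 labelled by growth with [3H]oleic acid, then autoclaved. Enzyme in Tris–HCl, 1 mM CaCl2, pH 7.5, preincubated 5 min at 37 °C with compound in ethanol (vehicle 1%), then 15 min with the labelled membranes. Released radioactivity counted. Percent inhibition versus vehicle control, mean ± SEM, n = 6.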

Data set [8] concerns Naja naja. Nature of the data set: Inhibition of Naja naja venom group 1A sPLA2 at 10 uM. In outline:
as §4

Data set [9] relates to RAW264.7. Description: Inhibition of LPS-stimulated PGE2 production in mouse RAW264.7 cells after 20 hrs by radioimmunoassay. The class given is functional, cell-based. The following applies: RAW264.7, 20 h. In outline: as §3
In data set [10] the test system is RAW264.7. Description: Inhibition of LPS-stimulated microsomal prostaglandin E synthase 1 expression in mouse RAW264.7 cells by Western blot. The format is functional, cell-based. The gist of the method: as §1
Data set [11] deals with RAW264.7. Description: Inhibition of LPS-stimulated COX2 expression in mouse RAW264.7 cells by Western blot. The format is functional, cell-based. The gist of the method:
as §1

Usually inhibition stands for how much of the control response was suppressed. As usually defined, the IC50 is the midpoint of a concentration-inhibition curve. A high value points to a need for much substance.

With `C[C@@H]1C[C@H]2[C@@H]3CCC4=CC(=O)C=C[C@]4(C)[C@@]3(F)[C@@H](O)C[C@]2(C)[C@@]1(O)C(=O)CO`, the outcome in data set [1] and in data set [2] was Active.
In data set [3], `O=C1OC(O)C(c2cccc(-c3csc4ccccc34)c2)=C1Br` (stereo not drawn) showed a Cytotoxicity of 0%. The inhibition amounted to 30% in [4], 28.6% in data set [6], 13.9% in [7] and 11.7% in data set [8]. The compound also came in with an inhibition at 10 µM in data set [5] of 33.6%.
With `O=C1OC(O)C(c2cccc(-c3csc4ccccc34)c2)=C1c1cccc(-c2csc3ccccc23)c1` (stereo not drawn), in data set [9], the IC50 is 3.23 µM. Also, in [3], the Cytotoxicity was found to be 4.1%. The inhibition in data set [4] came to 2.4%; in data set [6] it was 8.3%; in [7] it was 4%; in data set [8], 3.6%. Testing at 10 µM in data set [5] gave an inhibition of 69.2%. In [10], the Activity entry was “Dose-dependent effect”. Moreover, in [11], the outcome was inactive.
In turn, `CCCCc1ccc(-c2ccc(C3=C(Br)C(=O)OC3O)cc2)cc1` (stereo not drawn) returned an IC50 in data set [9] of 2.24 µM. This compound came in with a Cytotoxicity in [3] of 5.5%. Also, the inhibition was 0% in data set [4], 0% in [6], 3.5% in data set [7] and 0% in [8]. In data set [5], this compound came in with an inhibition at 10 µM of 62.2%. Besides, in data set [10], the Activity entry was “Dose-dependent effect”. Further, the result in data set [11] was inactive.
For `O=C1OC(O)C(c2cccc(-c3ccc4ccccc4c3)c2)=C1Br` (stereo not drawn), the Cytotoxicity in [3] is recorded as 18.6%. For the same compound, the inhibition in [4], in [6], in data set [7] and in data set [8] was 0% throughout. The compound further displayed an inhibition at 10 µM in data set [5] of 66.8%.
Regarding `CCc1c(CC(N)=O)c2cc(OCCCP(=O)(O)O)ccc2n1Cc1ccccc1`, the inhibition in data set [4] stood at 96.3%; in [6], 36.9%; in data set [7] it was 2.4%; in [8], 7.9%.
Turning to `O=C1OC(O)C(c2cccc(-c3ccc(Oc4ccccc4)cc3)c2)=C1c1cccc(-c2ccc(Oc3ccccc3)cc2)c1` (stereo not drawn), the Cytotoxicity in data set [3] came to 0%. In addition, the inhibition in [4] amounted to 10.6%; in data set [6] it was 10.2%; in data set [7], 6%; in data set [8], 16.6%. The compound also showed an inhibition at 10 µM in [5] of 22.2%.
Take `O=C1OC(O)C(c2csc3ccccc23)=C1Br` (stereo not drawn): half-maximal inhibition in [9] (IC50) required 1.8 µM. The compound further came in with a Cytotoxicity in data set [3] of 0%. In data set [5], this compound showed an inhibition at 10 µM of 72.2%.
In turn, `CCCCc1ccc(C2=C(c3ccc(-c4ccc(CCCC)cc4)cc3)C(O)OC2=O)cc1` (stereo not drawn) returned an IC50 in data set [9] of 4.59 µM. In addition, the Cytotoxicity in [3] amounted to 0%. Moreover, the inhibition turned out to be 4.4% in data set [4], 0% in data set [6], 2.8% in [7] and 2.6% in data set [8]. In data set [5], at 10 µM the inhibition was 58.7%. Moreover, in [10], the Activity result is “Dose-dependent effect”. For the same compound, the outcome in [11] was inactive.
In data set [3], `O=C1OC(O)C(c2cccc(-c3ccc(Oc4ccccc4)cc3)c2)=C1Br` (stereo not drawn) gave a Cytotoxicity of 0%. Besides, the inhibition in [4] was determined as 2.4%; in data set [6] it was 0%; in data set [7], 5.3%; in [8], 5.8%. Also, in data set [5], the inhibition at 10 µM turned out to be 51%.
In the case of `O=C1OC(O)C(c2cccc(-c3ccc4ccccc4c3)c2)=C1c1ccc2ccccc2c1` (stereo not drawn), the IC50 in data set [9] turned out to be 0.84 µM. In addition, the Cytotoxicity in [3] is reported as 8.6%. In addition, the inhibition in data set [4] turned out to be 14.8%; in data set [6] it was 0%; in data set [7], 2.8%; in data set [8], 2%. In data set [5], this compound yielded an inhibition at 10 µM of 79.6%. The Activity result in [10] is “Dose-dependent effect”. In addition, in [11], the outcome was inactive.
For `O=C1OC(O)C(c2ccc(-c3ccc(-c4ccccc4)cc3)cc2)=C1Br` (stereo not drawn), half-maximal inhibition in data set [9] (IC50) was put at 3.61 µM. Moreover, the Cytotoxicity in data set [3] came out at 1.2%. For the same compound, the inhibition worked out at 12.1% in data set [4], 0% in [6], 0% in [7] and 0% in [8]. In data set [5], the inhibition at 10 µM is 73.1%. Also, the Activity entry in data set [10] is “Dose-dependent effect”. For the same compound, the outcome in [11] was inactive.
